# Experimental data: ChEMBL document CHEMBL4316644, “Eudesmane Glycosides from Ambrosia artemisiifolia (Common Ragweed) as Potential Neuroprotective Agents” (J Nat Prod, 2019)
# Activity calls are given as the source filed them. No cut-off for these calls is given here.
# How the values were obtained:
# [1] = tested on: HT-22; assay: Neuroprotective against amyloid beta (42 residues)-induced cell death in mouse HT22 cells transfected with pEGFP-C1/Abeta42 assessed as increase in cell viability at 40 uM measured after 24 hrs by MTT assay; type: functional, cell-based
# In short: (§1)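 HT22 cells seeded at 4000 cells/well for 2–3 h at 37 °C, 5% CO2, then transfected with 0.2 μg pEGFP-C1/Aβ42 plasmid by Lipofectamine 2000. After 10 h, compounds were added in medium, mostly at 40 μM, some at 5 μM or at 10, 20 and 40 μM. Incubation continued 24 h, then MTT (2 mg/mL) viability read-out. Mean ± SD, n = 3, versus untreated Aβ42-transfected cells.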
# [2] = tested on: HT-22; assay: Neuroprotective against amyloid beta (42 residues)-induced cell death in mouse HT22 cells transfected with pEGFP-C1/Abeta42 assessed as increase in cell viability measured after 24 hrs by MTT assay; type: functional, cell-based; in short: as §1
# [3] = tested on: HT-22; assay: Neuroprotective against amyloid beta (42 residues)-induced cell death in mouse HT22 cells transfected with pEGFP-C1/Abeta42 assessed as increase in fluorescence intensity at 40 uM measured after 24 hrs by fluorescence microscopic analysis; type: functional, cell-based
# In short: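 HT22 cells grown on glass coverslips, transfected with Aβ42 plasmid for 10 h. Medium then replaced with fresh medium containing 2% FBS, with or without compounds at 40 μM, for 24 h. Cells washed once with PBS. Fluorescence and bright-field images were captured by fluorescence microscopy to view GFP condensation.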
# [4] = tested on: HT-22; assay: Neuroprotective against amyloid beta (42 residues)-induced cell death in mouse HT22 cells transfected with pEGFP-C1/Abeta42 assessed as decrease in fluorescence intensity at 40 uM measured after 24 hrs by flow cytometry
# [5] = tested on: HT-22; assay: Neuroprotective against amyloid beta (42 residues)-induced cell death in mouse HT22 cells transfected with pEGFP-C1/Abeta42 assessed as increase in cell viability up to 80 uM measured after 24 hrs by MTT assay; type: functional, cell-based
# [6] = tested on: HT-22; assay: Cytotoxicity against mouse HT22 cells assessed as reduction in cell viability at 40 uM measured after 24 hrs by MTT assay; type: cell-based; conditions: ht-22, 24 h
# In short: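 Untransfected HT22 mouse hippocampal cells grown in DMEM with 10% FBS and penicillin/streptomycin, seeded at 4000 cells/well, then incubated 24 h. Compounds in DMSO, diluted in serum-free medium (final DMSO 0.1 to 0.2% v/v), applied for 24 h. MTT (2 mg/mL) added for 4 h in the dark, formazan dissolved in DMSO, absorbance read at 550 nm.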
Structure (SMILES),Activity [1],further results
CC1=CC[C@H](O)[C@@]2(C)[C@@H](OC(=O)C[C@](C)(O)CC(=O)O)C[C@@H](C(C)C)[C@@H](O[C@@H]3O[C@H](CO)[C@@H](O)[C@H](O)[C@H]3O)[C@H]12,Active,–
CC1=CC[C@H](O)[C@@]2(C)[C@@H](O)C[C@@H](C(C)C)[C@@H](O[C@@H]3O[C@H](CO)[C@@H](O)[C@H](O)[C@H]3O)[C@H]12,Active,Activity [2]: Dose-dependent effect; Activity [3]: Active; Activity [4]: Active
C=C1CC[C@@H]2[C@](C)(CO)[C@H](O)CC[C@@]2(C)[C@@H]1C/C=C1/C(=O)OC[C@H]1O,–,Activity [5]: Active
C=C1C(=O)O[C@@H]2C[C@@H](C)[C@@H]3C[C@@H](OC(C)=O)[C@H](OC(C)=O)[C@@]3(C)C[C@H]12,–,Activity [6]: Toxic
O=C(/C=C/c1ccc(O)cc1)NCCCCN(CCCNC(=O)/C=C/c1ccc(O)cc1)C(=O)/C=C/c1ccc(O)cc1,Active,–
C=C1C(=O)O[C@@H]2[C@H]3C(C)=CC[C@H]3[C@](C)(O)C[C@H](O)[C@@H]12 [CUMAMBRIN B],–,Activity [6]: Toxic
C=C(C(=O)O)[C@H]1C[C@]2(C)C(=O)CC[C@]23O[C@H]1C[C@@H]3C,Active,–
C=C1CC[C@@H](O[C@@H]2O[C@H](CO)[C@@H](O)[C@H](O)[C@H]2O)[C@]2(C)CC[C@@H](C(C)C)[C@H](O)[C@@H]12,Active,–
CC(=O)OC[C@H]1O[C@@H](O[C@@H]2[C@H](C(C)C)C[C@H](OC(=O)C[C@](C)(O)CC(=O)O)[C@]3(C)[C@@H](O)CC=C(C)[C@@H]23)[C@H](O)[C@@H](O)[C@@H]1O,Active,–
CC1=CC[C@H](OC(=O)C[C@](C)(O)CC(=O)O)[C@@]2(C)[C@@H](O)C[C@@H](C(C)C)[C@@H](O[C@@H]3O[C@H](CO)[C@@H](O)[C@H](O)[C@H]3O)[C@H]12,Active,–
CC1=CC[C@H](O[C@@H]2OC[C@@H](O)[C@H](O)[C@H]2O)[C@@]2(C)[C@@H](O)C[C@@H](C(C)C)[C@@H](O[C@@H]3O[C@H](CO)[C@@H](O)[C@H](O)[C@H]3O)[C@H]12,Active,Activity [2]: Dose-dependent effect; Activity [3]: Active; Activity [4]: Active
CC(=O)O[C@@H]1C[C@H]2[C@H](C)[C@H]3OC(=O)[C@@H](C)[C@H]3CC[C@]2(C)[C@H]1OC(C)=O,Active,–
